Laboratory results published in article PMC7296533 (ACS Infectious Diseases, 2020).

Experiments:
NDM-1 = NDM-1 (Klebsiella pneumoniae, UniProt C7C422); test: MBL enzyme inhibition assay, fluorescent cephalosporin substrate FC5; format: biochemical
VIM-2 = VIM-2 (Escherichia coli, UniProt Q5U7L7); test: MBL enzyme inhibition assay, fluorescent cephalosporin substrate FC5; format: biochemical
In short: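 VIM-2 was expressed from a donated plasmid construct and purified. Test compound was serially diluted in 50 mM HEPES pH 7.2 containing 0.01% Triton X-100 and 1 μM ZnSO4, then preincubated for 15 min at 25 °C with 100 pM enzyme. Fluorescent cephalosporin FC536 (0.5 μM) was added and fluorescence (λex 380, λem 460 nm) followed over 30–40 scans. IC50 was fitted from initial rates against concentration.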

IMP-28 = test: MBL enzyme inhibition assay, fluorescent cephalosporin substrate FC5; format: biochemical; conditions: read-out: IC50 against IMP-28; 60 pM IMP-28, 1 μM ZnSO4; mean ± SD
In short: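 Recombinant C-terminal His-tagged IMP-28 (pET28b construct). Serial dilutions of test compound were made in 50 mM HEPES pH 7.2 with 0.01% Triton X-100 and 1 μM ZnSO4. Enzyme (60 pM) was preincubated with compound for 15 min at 25 °C. FC536 (16 μM) was added and fluorescence (ex 380/em 460 nm) read immediately over 30–40 cycles. IC50 was curve-fitted from initial velocities versus inhibitor concentration.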

[1] = tested on: panel of carbapenem-resistant clinical isolates of Gram-negative bacteria; test: Single concentration synergy assay, summary over the panel; format: cell-based; conditions: for Reduction of MIC of Meropenem, in most cases: inhibitor at 32 μg/mL, strains expressing IMP-type enzymes
In short: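 CLSI broth microdilution. Isolates grown overnight on blood agar at 37 °C, then in TSB at 37 °C with shaking to OD600 0.5, and diluted in Mueller-Hinton broth. Meropenem serially diluted in MHB with test compound at a fixed 32 μg/mL final. Incubated 37 °C with shaking for 16–20 h. MIC is the lowest concentration with no visible growth, as the median of triplicates.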

[2] = tested on: E. coli RC0089 (clinical NDM-1 positive isolate); test: OD600 checkerboard assay with Meropenem; format: cell-based; conditions: E. coli expressing NDM-1

NDM-1, sequence (C7C422 29-270, looked up, species assumed): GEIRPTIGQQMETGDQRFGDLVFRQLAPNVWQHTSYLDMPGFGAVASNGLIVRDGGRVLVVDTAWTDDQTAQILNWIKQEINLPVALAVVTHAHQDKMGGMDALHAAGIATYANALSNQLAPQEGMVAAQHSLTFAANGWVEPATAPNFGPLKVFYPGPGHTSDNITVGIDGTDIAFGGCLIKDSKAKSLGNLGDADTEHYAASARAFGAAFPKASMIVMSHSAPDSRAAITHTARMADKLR

SMILES	IC50 (NDM-1)	Effect of zinc sulfate concentration on IC50 against NDM-1 (NDM-1; zinc sulfate 0.1 to 20 μM)	IC50 (VIM-2)	IC50 (IMP-28)	Reduction of MIC of Meropenem, in most cases [1]	Relationship with Meropenem in checkerboard (in words) [2]	Synergy with Meropenem against strains expressing serine-carbapenemases ([1]; KPC-2 and OXA-48)	Antibacterial activity of the inhibitor alone ([1]; highest tested concentration 256 μg/mL)
O=C(O)c1cccc(C(=O)O)n1 [DPA, 2,6-Dipicolinic acid, reference compound]	3.8 ± 0.04 µM	zinc-dependent effect	2.9 ± 0.5 µM	17 ± 1 µM	≤ 4 fold			
O=C(O)CN(CC(=O)O)CC(=O)O [compound 3, Nitrilotriacetic acid]			~2.4 µM	112 ± 3 µM	≤ 4 fold	strong synergistic relationship	complete lack of synergy	no antibacterial activity
